According to ChEMBL document CHEMBL1142198, “Diversity of ampicillin resistance genes and antimicrobial susceptibility patterns in Haemophilus influenzae strains isolated in Korea” (2007):
Values after ≈ are worked out from the molar mass of the structure shown.

Legend:
Assay type in all cases: functional
Haemophilus influenzae [1] = assay: Antimicrobial activity against Haemophilus influenzae strains causing clinical infections
In short: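 Etest MICs for 196 clinical-infection isolates collected 2000–2005 at two Seoul tertiary-care hospitals. A 0.5 McFarland broth suspension was spread on Haemophilus test medium agar, strips applied once dry, then incubated 35°C, 5% CO2, 20 h. ATCC 49766 and ATCC 49247 served as controls in each batch.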

Haemophilus influenzae [2] = assay: Antimicrobial activity against Haemophilus influenzae strains that are normal flora
In short: (§1)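 Etest MIC determination on Haemophilus test medium agar inoculated evenly with a broth suspension equivalent to a 0.5 McFarland standard. Once dry, strips for 10 antibiotics applied; incubated 35°C, 5% CO2, 20 h. MIC read at complete growth inhibition. ATCC 49766 and ATCC 49247 included as controls in each batch. Korean clinical isolates 2000–2005 classified by nitrocefin disk and PCR.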

Haemophilus influenzae [3] = assay: Antimicrobial activity against Haemophilus influenzae BLNAS strains; in short: as §1
Haemophilus influenzae [4] = assay: Antimicrobial activity against Haemophilus influenzae BLPAR strains; in short: as §1
Haemophilus influenzae [5] = assay: Antimicrobial activity against Haemophilus influenzae BLNAR strains; in short: as §1
Haemophilus influenzae [6] = assay: Antimicrobial activity against Haemophilus influenzae BLPACR strains; in short: as §1

SMILES | MIC50 (Haemophilus influenzae [1]) | MIC90 (Haemophilus influenzae [1]) | MIC50 (Haemophilus influenzae [2]) | MIC90 (Haemophilus influenzae [2]) | MIC50 (Haemophilus influenzae [3]) | MIC90 (Haemophilus influenzae [3]) | MIC50 (Haemophilus influenzae [4]) | MIC90 (Haemophilus influenzae [4]) | MIC50 (Haemophilus influenzae [5]) | MIC90 (Haemophilus influenzae [5]) | MIC50 (Haemophilus influenzae [6]) | MIC90 (Haemophilus influenzae [6])
O=C(N[C@H](CO)[C@H](O)c1ccc([N+](=O)[O-])cc1)C(Cl)Cl [CHLORAMPHENICOL] | 0.5 µg/mL (≈ 1.55 µM) | 8 µg/mL (≈ 24.8 µM) | 0.75 µg/mL (≈ 2.32 µM) | 4 µg/mL (≈ 12.4 µM) | 0.5 µg/mL (≈ 1.55 µM) | 0.75 µg/mL (≈ 2.32 µM) | 0.75 µg/mL (≈ 2.32 µM) | 12 µg/mL (≈ 37.1 µM) | 0.5 µg/mL (≈ 1.55 µM) | 6 µg/mL (≈ 18.6 µM) | 0.5 µg/mL (≈ 1.55 µM) | 8 µg/mL (≈ 24.8 µM)
CC[C@H]1OC(=O)[C@H](C)[C@@H](O[C@H]2C[C@@](C)(OC)[C@@H](O)[C@H](C)O2)[C@H](C)[C@@H](O[C@@H]2O[C@H](C)C[C@H](N(C)C)[C@H]2O)[C@](C)(OC)C[C@@H](C)C(=O)[C@H](C)[C@@H](O)[C@]1(C)O [CLARITHROMYCIN] | 16 µg/mL (≈ 21.4 µM) | 32 µg/mL (≈ 42.8 µM) | 16 µg/mL (≈ 21.4 µM) | 32 µg/mL (≈ 42.8 µM) | 16 µg/mL (≈ 21.4 µM) | 24 µg/mL (≈ 32.1 µM) | 16 µg/mL (≈ 21.4 µM) | 32 µg/mL (≈ 42.8 µM) | 12 µg/mL (≈ 16 µM) | 24 µg/mL (≈ 32.1 µM) | 16 µg/mL (≈ 21.4 µM) | 256 µg/mL (≈ 342 µM)
C[C@@H](O)[C@H]1C(=O)N2C(C(=O)O)=C(S[C@@H]3CN[C@H](C(=O)N(C)C)C3)[C@H](C)[C@H]12 [MEROPENEM] | 0.094 µg/mL (≈ 0.245 µM) | 32 µg/mL (≈ 83.4 µM) | 0.094 µg/mL (≈ 0.245 µM) | 32 µg/mL (≈ 83.4 µM) | 0.064 µg/mL (≈ 0.167 µM) | 0.125 µg/mL (≈ 0.326 µM) | 0.094 µg/mL (≈ 0.245 µM) | 32 µg/mL (≈ 83.4 µM) | 0.125 µg/mL (≈ 0.326 µM) | 32 µg/mL (≈ 83.4 µM) | 0.19 µg/mL (≈ 0.495 µM) | 0.38 µg/mL (≈ 0.991 µM)
CO/N=C(\C(=O)N[C@@H]1C(=O)N2C(C(=O)O)=C(COC(N)=O)CS[C@H]12)c1ccco1 [CEFUROXIME] | 1 µg/mL (≈ 2.36 µM) | 8 µg/mL (≈ 18.9 µM) | 0.5 µg/mL (≈ 1.18 µM) | 256 µg/mL (≈ 603 µM) | 0.5 µg/mL (≈ 1.18 µM) | 1 µg/mL (≈ 2.36 µM) | 1 µg/mL (≈ 2.36 µM) | 256 µg/mL (≈ 603 µM) | 1 µg/mL (≈ 2.36 µM) | 8 µg/mL (≈ 18.9 µM) | 1 µg/mL (≈ 2.36 µM) | 256 µg/mL (≈ 603 µM)
N[C@@H](C(=O)N[C@@H]1C(=O)N2C(C(=O)O)=C(Cl)CS[C@H]12)c1ccccc1 [CEFACLOR ANHYDROUS] | 8 µg/mL (≈ 21.8 µM) | 256 µg/mL (≈ 696 µM) | 2 µg/mL (≈ 5.44 µM) | 256 µg/mL (≈ 696 µM) | 2 µg/mL (≈ 5.44 µM) | 6 µg/mL (≈ 16.3 µM) | 12 µg/mL (≈ 32.6 µM) | 256 µg/mL (≈ 696 µM) | 6 µg/mL (≈ 16.3 µM) | 256 µg/mL (≈ 696 µM) | 16 µg/mL (≈ 43.5 µM) | 256 µg/mL (≈ 696 µM)
C[C@H]1COc2c(N3CCN(C)CC3)c(F)cc3c(=O)c(C(=O)O)cn1c23.C[C@H]1COc2c(N3CCN(C)CC3)c(F)cc3c(=O)c(C(=O)O)cn1c23.O [LEVOFLOXACIN] | 0.016 µg/mL | 0.32 µg/mL | 0.023 µg/mL | 1 µg/mL | 0.016 µg/mL | 0.032 µg/mL | 0.016 µg/mL | 0.032 µg/mL | 0.023 µg/mL | 1 µg/mL | 0.016 µg/mL | 0.047 µg/mL
CC1(C)S[C@@H]2[C@H](NC(=O)[C@H](N)c3ccccc3)C(=O)N2[C@H]1C(=O)O [AMPICILLIN] | 24 µg/mL (≈ 68.7 µM) | 256 µg/mL (≈ 733 µM) | 0.38 µg/mL (≈ 1.09 µM) | 256 µg/mL (≈ 733 µM) | 0.25 µg/mL (≈ 0.715 µM) | 0.38 µg/mL (≈ 1.09 µM) | 256 µg/mL (≈ 733 µM) | 256 µg/mL (≈ 733 µM) | 0.75 µg/mL (≈ 2.15 µM) | 256 µg/mL (≈ 733 µM) | 256 µg/mL (≈ 733 µM) | 256 µg/mL (≈ 733 µM)
C=CC1=C(C(=O)O)N2C(=O)[C@@H](NC(=O)/C(=N\OCC(=O)O)c3csc(N)n3)[C@H]2SC1 [CEFIXIME] | 0.047 µg/mL (≈ 0.104 µM) | 0.75 µg/mL (≈ 1.65 µM) | 0.047 µg/mL (≈ 0.104 µM) | 32 µg/mL (≈ 70.6 µM) | 0.023 µg/mL (≈ 0.0507 µM) | 0.064 µg/mL (≈ 0.141 µM) | 0.047 µg/mL (≈ 0.104 µM) | 32 µg/mL (≈ 70.6 µM) | 0.064 µg/mL (≈ 0.141 µM) | 32 µg/mL (≈ 70.6 µM) | 0.064 µg/mL (≈ 0.141 µM) | 256 µg/mL (≈ 565 µM)
